Consider 98 molecules from ChEMBL document CHEMBL4513216, “Probing the Open Global Health Chemical Diversity Library for Multistage-Active Starting Points for Next-Generation Antimalarials” (ACS Infect Dis, 2020).

Structures are written as SMILES.

This data set can be described thus: Toxicity liver stage against HepG2, at 10uM. In kind it is cell-based. Also on record: test concentration 10 uM, cell line HepG2-A16-CD81EGFP. To be noted: human, HepG2-A16-CD81EGFP cells; read-out: INHIBITION
The essentials: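 Uninfected HepG2-A16-CD81EGFP cells, 3 × 10^3 per well, 1536-well, plated on prespotted compound at 10 μM final, parasite-free screening media added to match infected plates; puromycin 10 μM positive, DMSO 0.5% negative; run in parallel with 48 h PbLuc assay at 37 °C, 5% CO2; viability by CellTiter-Glo luminescence, normalized to controls.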
On to `Cc1cc2nc(CO[C@H]3CN(C4CCN(C)CC4)C[C@H]3F)[nH]c2cc1C`, for which the cytotoxicity at 10 µM was -11.6%.

For `CS(=O)(=O)N1CC[C@@H](CC(=O)O)[C@@H](CC2=NCCc3cc(F)ccc32)C1`, the cytotoxicity at 10 µM worked out at 0.699%.

Regarding `COC(=O)c1cccc(C(=O)N2CCN(c3ccc(Cl)cc3)CC2)n1`, the cytotoxicity at 10 µM is -7.55%.

`Cc1ccc(-n2ncc(C(=O)N(C)C3CCN(C)CC3)c2N)cc1C`: the cytotoxicity at 10 µM was -8.56%. The value for `CN1CCN(CC(CC(=O)Nc2ccc(Cl)cc2)C(=O)O)CC1` (stereo not drawn) was 2.83%.

`O=C(CC1CCCC1)Nc1ccc(-n2cc(Cl)cn2)nc1`: the cytotoxicity at 10 µM was -56.3%. `COc1nn(C)cc1C(=O)NCC(=O)NCc1cccnc1`: the cytotoxicity at 10 µM was -6.32%. The value for `O=C1CCSCC(C(=O)N2CCCCC2)N1` (stereo not drawn) was -3.55%; that for `COC(C)(CNS(=O)(=O)c1cnn(C)c1)c1ccccc1F` (stereo not drawn) was -4.8%. Regarding `CC(=O)N1CCC2(CC1)CCN(S(=O)(=O)c1ccccc1)C2`, the cytotoxicity at 10 µM worked out at 2.35%. For `N#CC1(C(=O)N2Cc3cc(-c4cc[nH]n4)ccc3C2c2cnco2)CC1` (stereo not drawn), the cytotoxicity at 10 µM amounted to 25.5%. Consider `CC(=O)N1CC(c2ncn(C(C)C)n2)c2cc(C(=O)NC3CC3)ccc21` (stereo not drawn), for which the cytotoxicity at 10 µM came to 4.11%. Regarding `CC(C)c1nnc2ccc(N3CCC(C(=O)NC4CC4)CC3)nn12`, the cytotoxicity at 10 µM is -5.01%. On to `CC(=O)N1CCC(Oc2ccc(Cl)cn2)CC1`, for which the cytotoxicity at 10 µM was -19.5%.

With `Cc1ccc2c(ccn2CCC(=O)N2CCC(C(N)=O)CC2)c1`, the cytotoxicity at 10 µM is -12.6%. As to `Cc1cc(N2CCN(C3CCOCC3)CC(C(=O)N(C)C)C2)ncn1` (stereo not drawn), the cytotoxicity at 10 µM is 3.74%. Take `O=C(c1ccc(=O)[nH]n1)N1CCCC(O)(CN2CCC(F)(F)CC2)CC1` (stereo not drawn): the cytotoxicity at 10 µM is -8.71%. For `COCCNc1ccc(CC2CCCN(Cc3c[nH]cn3)C2)nn1` (stereo not drawn), the cytotoxicity at 10 µM is -2.7%. As to `Cc1cc(-c2cnc(NC3CCCC3)nc2-c2ccco2)on1`, the cytotoxicity at 10 µM is -7.56%. The value for `O=C(c1ccc(Cl)cc1)N1CCC2(C1)C(=O)Nc1ccccc12` (stereo not drawn) was 1.91%; that for `O=C(CN(Cc1cccs1)C1CCS(=O)(=O)C1)NCCc1cccs1` (stereo not drawn) was -11.5%. The value for `CC(O)CCN(C)S(=O)(=O)Cc1ccc(Br)cc1` (stereo not drawn) was 3.47%; that for `CC(C)CN(CC(C)C)Cn1ncc2cn(-c3ccccc3)nc2c1=O` was 1.42%. Turning to `CN(CCc1ccccn1)C(=O)Nc1cccnc1-n1cccn1`, the cytotoxicity at 10 µM was 3.25%.

`O=C(NCCNc1ncccn1)NCCc1c(F)cccc1F`: the cytotoxicity at 10 µM worked out at 7.49%. Turning to `CC(NC(=O)CN1C=Nc2ccccc2S1(=O)=O)c1ccccc1` (stereo not drawn), the cytotoxicity at 10 µM was -0.476%. Turning to `CS(=O)(=O)Cc1ccccc1NCc1cc(Cl)ccc1Cl`, the cytotoxicity at 10 µM came out at 7.67%. The value for `N#Cc1ccc(C(=O)N(Cc2ccncc2)C2CC2)cc1` was -8.53%. Consider `CN(C1CCN(c2ccccn2)CC1)S(=O)(=O)c1cccc(F)c1`, for which the cytotoxicity at 10 µM was found to be 10.8%. For `CC(C)(C)OC(=O)NCC1CCCCN1Cc1ccncc1` (stereo not drawn), the cytotoxicity at 10 µM turned out to be 9.04%. Take `COc1cccc(CN(C)Cc2cc(C#N)ccc2F)c1OC`: the cytotoxicity at 10 µM is -5%. `CCCS(=O)(=O)N1CCC(NC(=O)c2ccc(C)s2)CC1`: the cytotoxicity at 10 µM is -11.4%. Take `CCCC(=O)N1CCC(C(=O)NCCN2CCC(C)CC2)CC1`: the cytotoxicity at 10 µM is -2.6%. With `COCC(C)NC(=O)NCCCc1cc(N)n(-c2ccccc2)n1` (stereo not drawn), the cytotoxicity at 10 µM is -12.2%. With `Cc1cc(CN2CCN(C(=O)C(C(C)C)n3cncn3)CC2)on1` (stereo not drawn), the cytotoxicity at 10 µM stood at 2.35%. Regarding `CN(C)C(=O)Cc1ccc(NC(=O)NC2CC2)cc1`, the cytotoxicity at 10 µM was determined as 6.13%.

`COCCn1ccc(NC(=O)Nc2cccc(C#N)c2)n1`: the cytotoxicity at 10 µM came out at 4%. On to `Cc1cc(NC(=O)CNC(C)(C)c2ccc3c(c2)OCCO3)no1`, for which the cytotoxicity at 10 µM was -7.1%. With `CC1CN(C)c2ccccc2CN1C(=O)c1cc[nH]c(=O)c1` (stereo not drawn), the cytotoxicity at 10 µM stood at 4.96%.

With `COC(=O)c1ccc(N2CCC(c3ccccc3)CC2)nn1`, the cytotoxicity at 10 µM was -3.59%. In the case of `CN(C)C(CNC(=O)NCc1ccco1)c1cccs1` (stereo not drawn), the cytotoxicity at 10 µM was -3.29%. On to `OCc1ccc(CNc2ccccc2CN2CCC(O)CC2)o1`, for which the cytotoxicity at 10 µM turned out to be 1.85%.

For `Cc1cc(-n2cncn2)ccc1C(=O)N(CC(F)(F)F)C(C)C`, the cytotoxicity at 10 µM was -3.72%. With `CC1(C)CCC(C(=O)O)c2ccccc21` (stereo not drawn), the cytotoxicity at 10 µM is -1.92%. The value for `CN(C)CC1CCN(Cc2nccn2CC(F)(F)F)CC1` was 4.99%; that for `Cc1noc(C2CCN(C(C)c3nc(C(C)(C)C)no3)CC2)n1` (stereo not drawn) was 4.13%; that for `Cc1nc(-c2ccccc2C)n(CC(=O)NC(C)C2CC2)n1` (stereo not drawn) was 20.8%.

As for `CC1CCN(C(=O)C(C)N2CCc3[nH]nc(C(F)(F)F)c3C2)CC1` (stereo not drawn), the cytotoxicity at 10 µM came out at 2.54%. With `CC(=O)NCC1CCN(c2ccnc3ccc(Br)cc23)CC1`, the cytotoxicity at 10 µM was 14.2%.

For `Cn1cc(C2CCCN2C(=O)Cn2c(=O)oc3ccccc32)cn1` (stereo not drawn), the cytotoxicity at 10 µM is 1.84%. For `CN(Cc1nnn(CC2CCC2)n1)C(=O)c1ccccc1`, the cytotoxicity at 10 µM is -6.06%.

In the case of `NC(=O)CC1CCCCN1C(=O)Cc1cccc(Br)c1` (stereo not drawn), the cytotoxicity at 10 µM turned out to be 1.77%. Turning to `CC(C)c1ccc(C(C)N2CCCN(C(N)=O)CC2)cc1` (stereo not drawn), the cytotoxicity at 10 µM was -4.24%. With `C1CCCN(c2nc(C3CC3)no2)CC1`, the cytotoxicity at 10 µM is -5.59%. With `CCCNC(=O)C(C)Nc1cccc(Oc2ccc(C#N)cn2)c1` (stereo not drawn), the cytotoxicity at 10 µM is -7.99%. The value for `Cc1cc(NC(=O)Cc2ccccc2O)cnc1N1CCCCC1` was -0.134%; that for `CCN(C(=O)c1ccc2c(c1)OCO2)C1CC(=O)NC1=O` (stereo not drawn) was -3.04%; that for `Cc1n[nH]cc1CNCC(c1ccsc1)N(C)C` (stereo not drawn) was 3.05%. Regarding `NCc1ccnc(Oc2ccccc2)c1`, the cytotoxicity at 10 µM is 2.87%. The value for `CSC1(CNC(=O)CCc2ccc(Cl)s2)CCOCC1` was 6.45%. For `COc1c(C2CCCN2C(=O)c2cc(Cl)c[nH]2)c(C)nn1C` (stereo not drawn), the cytotoxicity at 10 µM was 4.6%. The value for `CCCOCCNc1nc2c(s1)c(C)nn2C` was -15.9%; that for `CCC1CN(C(=O)c2ccccc2C#N)CCN1C(C)C` (stereo not drawn) was -0.772%.

For `CC(C)c1cc(NCC2(Cn3cccn3)CC2)n2nccc2n1`, the cytotoxicity at 10 µM is -10.9%. The value for `COCCN(C)C[C@@H]1CN(C(=O)c2ccc(C)cc2)C[C@@H]1CO` was -9.21%. On to `CCCn1cnnc1CNC(=O)C1COc2ccc(OC)cc2C1` (stereo not drawn), for which the cytotoxicity at 10 µM was -2.06%. With `CN1CC2(CCN(C(=O)CCc3nc4cccnc4n3C)C2)OC1=O` (stereo not drawn), the cytotoxicity at 10 µM turned out to be 1.56%. As for `CC(=O)N[C@@H](CC(C)C)C(=O)N1CCC(n2cc(CO)nn2)CC1`, the cytotoxicity at 10 µM was found to be 9.56%.

With `Cc1ccnc(NC(=O)c2ccc(C)o2)c1`, the cytotoxicity at 10 µM is -4.33%. The value for `COCCN(C)CCN1CC2(CCN(C3CCCCC3)CC2)OC1=O` was 3.73%; that for `O=C(O)C1CCN(C[C@H]2CC[C@@H](Cc3ccc4c(c3)OCO4)O2)CC1` was -7.48%; that for `CCc1ocnc1C(=O)N1CCC(C2CCN(c3ncccn3)CC2)C1` (stereo not drawn) was 3.6%. The value for `CCN(CC)CCn1ccnc1-c1cccc(O)c1` was -5.13%; that for `C/C(=C\c1ccco1)CN(C)C(C)Cc1cc(C)ccn1` (stereo not drawn) was 0.277%; that for `O=C(c1ccc(O)cn1)N1CCOC(c2ccc(Cl)c(Cl)c2)C1` (stereo not drawn) was -4.57%. As to `CN(CCO)C[C@@H]1CN(Cc2ccccc2-c2ccccc2)C[C@@H]1CO`, the cytotoxicity at 10 µM was -14%.

As to `COCCOCC(=O)N1CCC(O)(c2ccc3nc(C)ccc3c2)CC1`, the cytotoxicity at 10 µM was -1.01%.

In the case of `CCNC(=O)C1CCN(c2nc(-c3ccco3)nc3c2CCNCC3)C1` (stereo not drawn), the cytotoxicity at 10 µM was -5.87%. In the case of `CSc1ccccc1CN1CCCn2nc(CNC(=O)N(C)C)cc2C1`, the cytotoxicity at 10 µM was -25.5%. The value for `Cc1nc(CN2CCCC(NCc3cccc4ccccc34)C2)no1` (stereo not drawn) was -0.819%. As for `COc1c(CNC2CCC(O)CC2)c(C(C)C)nn1C` (stereo not drawn), the cytotoxicity at 10 µM was -6.59%.

Regarding `CC(C)Cc1noc(CN2CCN(C(=O)c3ccccc3F)CC2)n1`, the cytotoxicity at 10 µM is -10.8%. For `Cc1nc(C)n(CC2CCCN(CC(=O)Nc3cc(C)on3)C2)n1` (stereo not drawn), the cytotoxicity at 10 µM is -3.1%. Consider `N#Cc1cccnc1N1CCCN(C(=O)CCc2nccs2)CC1`, for which the cytotoxicity at 10 µM was -11.5%.

With `Cc1cccc(OCCC(=O)NCC(C)(C)C(N)=O)c1`, the cytotoxicity at 10 µM is -6.38%. Consider `O=C(c1cc(Cl)c2c(c1)OCCO2)N1CCCC(n2cncn2)C1` (stereo not drawn), for which the cytotoxicity at 10 µM was determined as 1.56%. For the molecule `Cc1cccc2nc(C(=O)N3CCC(Nc4cccnn4)CC3)cn12`, the cytotoxicity at 10 µM is -0.77%. In the case of `Cc1ccc(CN(CCCN2CCOCC2)Cc2[nH]cnc2C)o1`, the cytotoxicity at 10 µM is -12.9%. For `CC(C)N(C)Cc1cnc2n1CCN(C(=O)Cc1cccs1)C2C` (stereo not drawn), the cytotoxicity at 10 µM was determined as 7.86%. Consider `CN(C)C(=O)COCC1CN(C2CCC2)Cc2ncn(C)c21` (stereo not drawn), for which the cytotoxicity at 10 µM was determined as 14.1%. For `Cc1cccc(CN2C[C@@H]3OCCN(c4cnccn4)[C@@H]3C2)n1`, the cytotoxicity at 10 µM was found to be 5.25%. Regarding `CCOCC1CN(Cc2ccoc2)Cc2nn(CC3CC3)cc21` (stereo not drawn), the cytotoxicity at 10 µM was -11.9%. For `CC(C)CN1CCN(C(=O)c2ccncc2F)Cc2cccnc21`, the cytotoxicity at 10 µM was 1.71%. Turning to `c1cc(CN2C[C@@H]3COC[C@]3(COCC3CC3)C2)ccn1`, the cytotoxicity at 10 µM was -3.29%.

As to `Cc1cnc(N2CCCn3c(nnc3CN(C)C(C)C)C2)nc1`, the cytotoxicity at 10 µM is 4.42%.

Take `Cc1cccc(N2CCC3(CCCN(C(=O)c4cccnc4)C3)C2)n1` (stereo not drawn): the cytotoxicity at 10 µM amounted to 0.677%. As to `c1cnc(N2CCCC3(CCN(CC4CCOC4)CC3)C2)nc1` (stereo not drawn), the cytotoxicity at 10 µM is -2.21%. For the molecule `Cc1ncncc1C(=O)N1C[C@@H]2CC[C@H]1CN(C(=O)c1ccncc1)C2`, the cytotoxicity at 10 µM was -7.61%.
